The record followed here is ChEMBL document CHEMBL3867429, “Euphorbesulins A-P, Structurally Diverse Diterpenoids from Euphorbia esula” (J Nat Prod, 2016).

The structures appear in SMILES notation. pIC50: −log10 of the molar value.

This assay has as its system Plasmodium falciparum. Nature of the assay: Antimalarial activity against chloroquine-resistant Plasmodium falciparum Dd2 after 72 hrs by SYBR green-based fluorescence assay. Particulars: Dd2, 72 h. In kind it is functional. Put shortly: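 Growth-inhibition assay of the chloroquine-resistant P. falciparum Dd2 strain over 72 h, read by SYBR Green fluorescence and run under a slightly modified published protocol. Artemisinin served as positive control.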
For orientation: pIC50 means the IC50 on a negative log10 scale, so that one unit is a factor of ten. Turning to `C=C1[C@H](OC(C)=O)[C@@H](OC(C)=O)[C@@H](OC(C)=O)C(C)(C)/C=C/[C@H](C)C(=O)[C@@]2(OC(C)=O)C[C@@](C)(OC(C)=O)[C@H](OC(=O)c3ccccc3)[C@@H]2[C@H]1OC(C)=O`, the negative logarithm of the IC50 (pIC50) was less than 5.30.
Consider `C=C1[C@H](OC(C)=O)[C@@H](OC(C)=O)[C@@H](OC(C)=O)C(C)(C)/C=C/[C@H](C)C(=O)[C@]2(O)[C@H]([C@@H](OC(C)=O)[C@@H](C)[C@H]2OC(C)=O)[C@H]1OC(=O)c1ccccc1`, for which the negative-log IC50 (pIC50) was less than 5.30.
For the molecule `C=C1[C@H](OC(=O)c2ccccc2)[C@@H](O)[C@@H](OC(C)=O)C(C)(C)/C=C/[C@H](C)C(=O)[C@@]2(OC(C)=O)C[C@H](C)[C@H](OC(C)=O)[C@@H]2[C@H]1OC(C)=O`, the negative-log IC50 (pIC50) is less than 5.30.
The value for `C=C1C[C@]2(O)C(=O)C(C)(C)C[C@H]2[C@@](C)(O)C(=O)[C@@]2(O)C[C@H](C)[C@H](OC(=O)c3ccccc3)[C@@H]2[C@H]1OC(=O)c1ccccc1` was less than 5.30.
In turn, `C=C1[C@H](OC(C)=O)[C@@H](OC(C)=O)[C@@H](OC(C)=O)C(C)(C)/C=C/[C@H](C)C(=O)[C@]2(OC(C)=O)[C@H]([C@@H](OC(C)=O)[C@@H](C)[C@H]2O)[C@H]1OC(=O)c1ccccc1` had a pIC50 of less than 5.30.
The same measure for `C=C1C[C@]2(O)C(=O)C(C)(C)C[C@H]2[C@@](C)(O)C(=O)[C@@]2(O)C[C@H](C)[C@H](OC(=O)c3ccccc3)[C@@H]2[C@H]1OC(=O)[C@H](C)C(C)C`: 5.62; for `C=C1[C@H](OC(=O)c2ccccc2)[C@@H](OC(C)=O)[C@@H](OC(C)=O)C(C)(C)/C=C/[C@H](C)C(=O)[C@]2(OC(C)=O)[C@H]([C@@H](OC(C)=O)[C@](C)(O)[C@H]2O)[C@H]1OC(=O)c1ccccc1`: less than 5.30; for `C=C1[C@H](OC(=O)c2ccccc2)[C@@H](OC(C)=O)[C@@H](OC(C)=O)C(C)(C)/C=C/[C@H](C)C(=O)[C@@]2(OC(C)=O)C[C@H](C)[C@H](OC(C)=O)[C@@H]2[C@H]1OC(=O)c1ccccc1`: 6.92.
Molecule `C=C1[C@H](OC(=O)c2ccccc2)[C@@H](O)[C@@H](OC(C)=O)C(C)(C)/C=C/[C@H](C)C(=O)[C@@]2(OC(C)=O)C[C@@](C)(OC(C)=O)[C@H](OC(C)=O)[C@@H]2[C@H]1OC(C)=O` showed a negative logarithm of the IC50 (pIC50) of less than 5.00.
`C=C1C[C@]2(O)C(=O)C(C)(C)C[C@H]2[C@@](C)(O)C(=O)[C@@]2(O)C[C@H](C)[C@H](OC(=O)c3ccccc3)[C@@H]2[C@H]1OC(C)=O`: the negative-log IC50 (pIC50) was less than 5.30.
The value for `C=C1[C@H](OC(C)=O)[C@@H](OC(C)=O)[C@@H](OC(C)=O)C(C)(C)/C=C/[C@H](C)C(=O)[C@]2(OC(C)=O)[C@H]([C@@H](OC(=O)c3ccccc3)[C@@H](C)[C@H]2O)[C@H]1OC(C)=O` was less than 5.30.
In turn, `C[C@@H]1CC[C@H]2[C@@H](C)C(=O)O[C@@H]3O[C@@]4(C)CC[C@@H]1[C@]32OO4` [ARTEMISININ] showed a negative logarithm of the IC50 (pIC50) of 8.15.
